Results reported in ChEMBL document CHEMBL4513216, “Probing the Open Global Health Chemical Diversity Library for Multistage-Active Starting Points for Next-Generation Antimalarials” (ACS Infect Dis, 2020).

Test: Toxicity liver stage against HepG2, at 10uM
Assay type: cell-based
Design: test concentration 10 uM, cell line HepG2-A16-CD81EGFP
Conditions: human, HepG2-A16-CD81EGFP cells; read-out: INHIBITION
Procedure, shortened: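 Uninfected HepG2-A16-CD81EGFP cells, 3 × 10^3 per well, 1536-well, plated on prespotted compound at 10 μM final, parasite-free screening media added to match infected plates; puromycin 10 μM positive, DMSO 0.5% negative; run in parallel with 48 h PbLuc assay at 37 °C, 5% CO2; viability by CellTiter-Glo luminescence, normalized to controls.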

Compound | cytotoxicity at 10 µM [%]
O=c1ncn(-c2cccc(F)c2)c2ncccc12 | 4.19
O=C1NC[C@H]2CN(Cc3ccnc4ccccc34)CCN12 | -3.66
COc1ccc(-c2noc([C@@H](C)NS(=O)(=O)CC(C)C)c2C(=O)O)cc1 | -5.23
CNC(=O)c1nc(COc2c(C)occc2=O)no1 | 3.08
CC(C)c1nc2oc(C(=O)N3CCOCC3)c(N)c2c2c1CCCC2 | -3.71
CCc1c(C)sc2c1c(N)nc(=O)n2CCCN(C)C | 2.06
COC(=O)c1ccc(S(=O)(=O)NCC(O)c2sccc2C)cc1 (centres undefined) | 2.16
Cn1ccc(CN2CCCC23CCNCC3)n1 | 4.86
CCS(=O)(=O)N1CCOC2(CCCN(c3ncc(F)cn3)C2)C1 (centres undefined) | 5.86
COC[C@]12COC[C@H]1CN(C(=O)C1CCSCC1)C2 | 2.2
CCc1ccc(S(=O)(=O)N2CCCC3(CCCN3S(C)(=O)=O)C2)cc1 (centres undefined) | -2.98
COc1cc(N2CCn3cc(CNc4ccccn4)nc3C2)ncn1 | 13.1
CNC(=O)c1nnc2ccc(N3CCOCC3)cc2n1 | 6.86
CC(C)N(C)CC(=O)Nc1nccn1Cc1ccccc1Cl | 0.0646
CC(O)CCN(C)C(=O)Nc1ccc(Br)cc1 (centres undefined) | -2.1
NC(=O)CNC(c1ccccc1)c1ccc(OC(F)F)cc1 (centres undefined) | 58.2
CN1CCCN(c2ccc(F)cc2CNC(=O)c2cccnc2)CC1 | -2.52
CC(=O)NCCNC(=O)NCc1ccc(-n2ccc(C(F)(F)F)n2)cc1 | -6
COC(=O)c1ccc(NC(C)c2ccc3c(c2)NC(=O)CO3)nn1 (centres undefined) | -4.75
O=C(C1CC(c2cccc(F)c2)=NO1)N1CCc2ccccc21 (centres undefined) | 2.46
Cc1noc(C2CCCN(Cn3cc(Br)cn3)C2)n1 (centres undefined) | -3.67

Compound | cytotoxicity at 10 µM [%]
CC(Cc1c(F)cccc1F)NC(=O)CSCC(N)=O (centres undefined) | -6.37
O=C(NCc1ccccc1CO)Nc1ccc2c(c1)CCO2 | 11.4
Cc1cnn(CC2CN(CCCS(C)(=O)=O)CCO2)c1 (centres undefined) | -2.45
N#CCCCOc1cccnc1NC(=O)CCC1CCCC1 | -2.08
COc1cccc(F)c1C(C)NC(=O)NCCc1ccc(C)nc1 (centres undefined) | -2.13
Cn1cc(S(=O)(=O)Nc2c(F)cccc2N2CCCC2)cn1 | -4.24
CCn1cnnc1CNC(=O)C1CCCN(Cc2cccc(F)c2)C1 (centres undefined) | 3.5
Cc1c(Cl)ccc2ccc(NC(CO)CO)nc12 | -7.78
Cc1ccc(Cl)c2ccc(NC(CO)CO)nc12 | -12.1
CC1(c2ccc(Br)cc2)CC(=O)N(CCC#N)C1=O (centres undefined) | 0.923
COc1c(CNCCC(=O)Nc2cccc(C)n2)c(C(C)C)nn1C | -1.17
O=C(CNc1ccc(OC2CCOC2)cc1)NCc1ccco1 (centres undefined) | 5.03
Cc1c(C(=O)NCCCS(C)(=O)=O)cccc1-c1ccccn1 | 4.83
CC(NC(=O)NCc1cccnc1N(C)C)c1ccc(F)cc1 (centres undefined) | -1.19
CCN(CC(=O)NC)C(=O)Cc1nc(-c2ccco2)oc1C | 22.8
O=C(c1cccc(-c2ncc[nH]2)c1)N1CC[C@H](CO)[C@@H](O)C1 | -0.462
O=C(NCCc1ccncc1)c1ccc(N2CCOCC2)cc1 | -5.08
CC(O)CN1CCc2[nH]nc(C(c3ccccc3)c3ccccc3)c2C1 (centres undefined) | -0.481
CN(C)S(=O)(=O)N1CCN(CC2CCOc3ccccc3C2)CC1 (centres undefined) | -0.529
COc1ccc(F)cc1-c1nc2c([nH]1)c(C1CC1)nn2C | -2.18
OC1(CNCCc2nc3c(s2)CCCC3)CNCCOC1 (centres undefined) | 17.4

Compound | cytotoxicity at 10 µM [%]
Cc1cc(C(=O)N2CC[C@](C)(O)[C@H](C)C2)c(C)n1C | -1.43
CCc1nc(C2CCCN2CC(=O)Nc2nnc(C)s2)no1 (centres undefined) | -1.73
COC(=O)c1cccn1C1CCN(C(=O)c2ccc(C)[nH]c2=O)CC1 | -3.78
CNC(=O)c1ccc(C(=O)N2CCCC(n3nc(C)cc3C)C2)cn1 (centres undefined) | -5.61
NC(=O)C1CCN(C(=O)c2cccn2Cc2cccs2)CC1 | -4.08
CC(=O)NCc1ccc(C(=O)N2CCCC2c2cnn(C)c2)cc1 (centres undefined) | -13.5
COc1ccc(CCNC(=O)N2CCCC(c3nncn3C)C2)cc1 (centres undefined) | -3.92
CCCc1n[nH]c(C2CN(C(=O)c3cccc4cn[nH]c34)CCO2)n1 (centres undefined) | -4.81
CCOc1cc(C(=O)N2CCCC(n3nc(C)nc3C)C2)ccn1 (centres undefined) | -5.99
CCCc1noc(C(C)N2CCN(Cc3nc(C)c(C)o3)CC2)n1 (centres undefined) | -10.6
CN1CCCC1CNC(=O)CCOc1ccc(Cl)cc1 (centres undefined) | -4.31
Cc1ccc(-c2nc(CNCC3CN(C)CCO3)co2)cc1 (centres undefined) | -14.4
O=C(CCCc1ccccc1)N1CCCC(n2cncn2)C1 (centres undefined) | -18.3
Cc1cccc(-c2nc(CN3CCc4cncnc4C3)no2)c1 | -10.4
O=C(c1ccn(-c2cccc(Cl)c2)n1)N1CCN(CCO)CC1 | -17.1
Cc1ncsc1C(=O)NC1CCN(Cc2ccc(C(N)=O)cc2)CC1 | -15
O=C(c1cc2cc(F)ccc2[nH]1)N1CCCCC1Cn1cccn1 (centres undefined) | -8.91
CC(c1ccc(F)cc1F)N1CCN(Cc2nccn2C)CC1 (centres undefined) | -11.7
CCc1nc(CN(C)C2CCN(CCc3ccncc3)C2)no1 (centres undefined) | -20.2
CCc1[nH]ncc1C(=O)N1CCCC(n2cc(C)cn2)C1 (centres undefined) | -11.4
Cc1ncc(CNC(=O)N(CCCO)C2CCc3ccccc32)s1 (centres undefined) | -12.9

Compound | cytotoxicity at 10 µM [%]
c1ccc2oc(CCCN3CCc4cncnc4C3)nc2c1 | -14.6
CCC(O)CN1CCN(C(=O)c2ccc(Cn3cccc3)cc2)CC1 (centres undefined) | -6.54
CCNC(=O)NCCCn1nc2ccccn2c1=O | -18.2
CC(O)CN1CCC(CNCc2cccc(C(F)(F)F)c2)CC1 (centres undefined) | -15.2
c1cnnc(N2CCCC(NCc3cccc4c3OCCO4)C2)c1 (centres undefined) | -7.99
O=C(Cc1c[nH]c2ccccc12)N1CCC(Nc2cccnc2)CC1 | -26.6
CCn1cc(NC(=O)Nc2ccc3c(c2)OCCO3)cn1 | -1.04
Clc1ccccc1Cn1cc(CNC2CCc3ncnn3C2)cn1 (centres undefined) | 1.91
CC(NC(=O)NCCc1ccc(Cl)s1)c1ccccn1 (centres undefined) | -3.07
CCc1n[nH]c(C2CN(C(=O)c3ccc4c(c3)CCC4)CCO2)n1 (centres undefined) | -13.1
Cc1cnn(CC2CN(CCCc3nc4ccccc4o3)CCO2)c1 (centres undefined) | -2.45
O=C(NCCn1nc2ccccn2c1=O)c1cc(C2CC2)[nH]n1 | 0.763
Cc1cc(C(=O)N[C@H](C)c2onc(C)c2C(=O)O)c(C)o1 | 3.82
Cn1nc(COCC2CC2)c2c1CCN(Cc1ccco1)C2 | -1.77
CN1C(=O)CCC12CCCN(C(=O)c1ccncc1F)C2 (centres undefined) | 11
COC[C@@H]1CCC[C@]12CN(Cc1cccc(C)n1)CCO2 | 5.53
COc1ccccc1OCCNCc1c(C)nn(C)c1N(C)C | -2.9
CS(=O)(=O)NCc1cn2c(n1)CN(Cc1cccnc1)CC2 | -103
Cc1n[nH]cc1CNCC1(c2cccc(F)c2)CCOCC1 | 6.48
Cc1ccc(CN2CCc3onc(C(=O)Nc4cccnc4)c3C2)o1 | 5.15
O=S(=O)(C1CC1)N1CCC2(CCN(Cc3nccs3)CC2)CC1 | 7.67
